The values below come from ChEMBL document CHEMBL3352307, “Bioactive anthraquinone derivatives from the mangrove-derived fungus Stemphylium sp. 33231” (J Nat Prod, 2014).

Converted amounts (≈) assume the structure as drawn.

Assay [1] can be described thus: Cytotoxic activity against mouse B16F10 cells by MTT assay. The settings on record: B16-F10. The class given is functional, cell-based. In outline: (§1)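 MTT viability read-out on mouse melanoma B16F10 and human lung adenocarcinoma A549 lines, with epirubicin as positive control. Activity is given as IC50.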
For orientation: Tetrazolium assays rely on reduction of a dye to a coloured formazan, in cell work by metabolically active cells.

The test system of assay [2] is A549. Description: Cytotoxic activity against human A549 cells by MTT assay. The class given is functional, cell-based. An outline of the steps: as §1
The test system of assay [3] is Micrococcus. Description: Antimicrobial activity against Micrococcus tetragenus ATCC 13623 by broth dilution assay. The class given is functional. The settings on record: Micrococcus, ATCC 13623; read-out: MIC. In outline: (§2)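 Conventional broth dilution run on the seven terrestrial pathogenic bacterial strains, with ciprofloxacin as positive control.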
For orientation: In broth dilution the organism is exposed to a series of concentrations in liquid medium.

Assay [4] deals with Escherichia coli. Description: Antimicrobial activity against Escherichia coli ATCC 25922 by broth dilution assay. The conditions noted are these: Escherichia coli, ATCC 25922; read-out: MIC. The class given is functional. An outline of the steps:
as §2

Assay [5] deals with Staphylococcus. Description: Antimicrobial activity against Staphylococcus albus ATCC 8799 by broth dilution assay. The class given is functional. The conditions noted are these: Staphylococcus, ATCC 8799; read-out: MIC. An outline of the steps: as §2
The subject of assay [6] is Bacillus cereus. As to the kind of experiment: Antimicrobial activity against Bacillus cereus ATCC 14579 by broth dilution assay. The class given is functional. The conditions noted are these: Bacillus cereus, ATCC 14579; read-out: MIC. In outline: as §2
Assay [7] deals with Staphylococcus aureus. Description: Antimicrobial activity against Staphylococcus aureus ATCC 6538 by broth dilution assay. It is filed as functional. The settings on record: Staphylococcus aureus, ATCC 6538; read-out: MIC. An outline of the steps: as §2
Assay [8] has as its system Kocuria rhizophila. As to the kind of experiment: Antimicrobial activity against Kocuria rhizophila ATCC 9341 by broth dilution assay. The settings on record: Kocuria rhizophila, ATCC 9341; read-out: MIC. The class given is functional. In outline: as §2
The subject of assay [9] is Bacillus subtilis. Description: Antimicrobial activity against Bacillus subtilis ATCC 6633 by broth dilution assay. It is filed as functional. The settings on record: Bacillus subtilis, ATCC 6633; read-out: MIC. In outline:
as §2

For orientation: IC50 means the midpoint of a concentration-inhibition curve. The low end stands for higher potency, the high end for lower potency. A word on the MIC: it is the smallest concentration in the dilution series that meets the test's criterion for growth inhibition. Turning to `COc1cc(O)c2c(c1)C(=O)c1cc(C)c(O)c(-c3c(OC)cc4c(c3O)C(=O)C3=C(C4=O)[C@@H](O)[C@](C)(O)[C@H](O)[C@H]3O)c1C2=O` (single isomer, unassigned; atropisomer 1) [ALTERPORRIOL C], the IC50 in assay [1] and in assay [2] was over 10 µM in each case. Besides, the minimal inhibitory concentration (MIC) in assay [3] was over 10 µM; in assay [4], over 10 µM; in [5], 8.9 µM (≈ 5.51 µg/mL); in assay [6], over 10 µM; in [7], over 10 µM; in assay [8], over 10 µM. The minimum inhibitory concentration (MIC) in assay [9] is over 10 µM.
In the case of `COc1cc(O)c2c(c1)[C@H](O)[C@@H]1[C@H](C[C@@H](O)[C@@](C)(O)[C@@H]1O)C2=O` [ALTERSOLANOL L], the IC50 in [1] and in assay [2] was over 10 µM in each case. Moreover, the MIC in assay [3], in [4], in assay [5], in assay [6], in assay [7] and in [8] was over 10 µM throughout. In assay [9], the MIC was over 10 µM.
With `COc1cc2c(c(O)c1-c1c(OC)cc(O)c3c1C(=O)C1=C(C[C@@H](O)[C@@](C)(O)C1)C3=O)C(=O)C1=C(C[C@](C)(O)[C@H](O)C1)C2=O`, the IC50 in assay [1] and in assay [2] was over 10 µM in each case. Besides, the MIC in assay [3] is over 10 µM; in assay [4], over 10 µM; in assay [5], over 10 µM; in [6], 8.3 µM (≈ 5.03 µg/mL); in assay [7], over 10 µM; in assay [8], over 10 µM. The MIC in assay [9] was over 10 µM.
Consider `COc1cc(O)c2c(c1)C(=O)[C@@]13O[C@]1(C2=O)[C@H](O)[C@@H](O)[C@@](C)(O)[C@@H]3O`, for which the half-inhibitory concentration (IC50) in assay [1] and in assay [2] was over 10 µM in each case. In addition, the minimum inhibitory concentration (MIC) in assay [3] was over 10 µM; in assay [4], 9.8 µM (≈ 3.45 µg/mL); in assay [5], over 10 µM; in assay [6] it was over 10 µM; in [7], over 10 µM; in assay [8], over 10 µM. The minimal inhibitory concentration (MIC) in [9] was over 10 µM.
As to `COc1cc(O)c2c(c1)C(=O)C1=C(C[C@@H](OC(C)=O)[C@@](C)(O)C1)C2=O`, the half-maximal inhibitory concentration (IC50) in [1] and in [2] was over 10 µM each time. The minimal inhibitory concentration (MIC) in assay [3] is 7.8 µM (≈ 2.7 µg/mL); in [4], 3.9 µM (≈ 1.35 µg/mL); in [5] it was 3.9 µM (≈ 1.35 µg/mL); in assay [6], over 10 µM; in [7], 3.9 µM (≈ 1.35 µg/mL); in [8], over 10 µM. Further, the minimum inhibitory concentration (MIC) in assay [9] is 3.9 µM (≈ 1.35 µg/mL).
